These results are taken from ChEMBL document CHEMBL4699542, “Design and synthesis of novel methoxypyridine-derived gamma-secretase modulators” (Bioorg Med Chem, 2020).

The nature of series [1]: Kinetic aqueous solubility of the compound in pH 7.4 PBS buffer by UV/Visible absorbance analysis. The series is classed as physicochemical. To be noted: read-out: Kinetic_solubility. The essentials:
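Kinetic solubility determined in PBS at pH 7.4 by UV/Vis absorbance, reported in μM.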

The next series deals with Gamma-secretase. The series is described as follows: Modulation of gamma secretase in human SH-SY5Y cells overexpressing wild type APP751 assessed as inhibition of amyloid beta (35 to 42 residues) formation incubated for overnight by ELISA. The series is classed as cell-based. The essentials: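 SHSY5Y-APP751 cells plated at 75K/well and incubated overnight at 37 °C, then treated 24 h over 10 concentrations ([…]–10 μM, 1:3.16 steps, in duplicate). Medium Aβ42 measured by sandwich ELISA (Aβ35–42 capture, AP-conjugated Aβ1–12 detection, CDP-Star luminescence) against an Aβ42 standard curve.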
For orientation: An ELISA detects its analyte on a solid surface through an enzyme-linked reagent.

Series [2] can be described thus: Metabolic stability in human liver microsomes assessed as parent compound remaining at 1 uM incubated for 30 mins. The series is classed as ADME, Microsome. To be noted: for Stabilty: microsomes, 0.5 h, 1 µM. The essentials:
(§1)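 Test compound at 1 μM incubated 30 min with human, rat or mouse liver microsomes (1 mg/mL); parent remaining expressed as %.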

Series [3] is described as follows: Metabolic stability in rat liver microsomes assessed as parent compound remaining at 1 uM incubated for 30 mins. The series is classed as ADME, Microsome. To be noted: 0.5 h. The essentials: as §1
For orientation: Liver microsomes are vesicles of endoplasmic reticulum, rich in cytochrome P450 enzymes.

Series [4] in a line: Metabolic stability in mouse liver microsomes assessed as parent compound remaining at 1 uM incubated for 30 mins. The series is classed as ADME, Microsome. To be noted: 0.5 h. The essentials: as §1
Another series addresses Cytochrome P450 3A4 (Homo sapiens, UniProt P08684). The series is described as follows: Inhibition of recombinant CYP3A4 (unknown origin) by fluorescence-based assay. The class given is ADME.
For another series, the target named is T1, Cytochrome P450 1A2 (Homo sapiens, UniProt P05177).
T1 sequence (P05177 whole entry): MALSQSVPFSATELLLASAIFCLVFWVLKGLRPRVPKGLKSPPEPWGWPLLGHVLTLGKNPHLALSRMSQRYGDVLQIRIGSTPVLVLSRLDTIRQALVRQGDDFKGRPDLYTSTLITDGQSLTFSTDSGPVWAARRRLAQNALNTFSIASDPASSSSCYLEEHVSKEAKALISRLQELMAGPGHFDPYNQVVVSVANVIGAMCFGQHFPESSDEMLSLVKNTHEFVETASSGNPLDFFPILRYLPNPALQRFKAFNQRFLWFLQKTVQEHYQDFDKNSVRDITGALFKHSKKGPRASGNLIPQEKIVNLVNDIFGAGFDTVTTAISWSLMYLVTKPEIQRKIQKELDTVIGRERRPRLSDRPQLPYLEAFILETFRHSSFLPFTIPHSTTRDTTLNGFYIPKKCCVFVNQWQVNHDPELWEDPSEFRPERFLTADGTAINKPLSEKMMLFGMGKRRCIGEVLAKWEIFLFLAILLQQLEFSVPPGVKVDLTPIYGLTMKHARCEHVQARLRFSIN
The series is described as follows: Inhibition of recombinant CYP1A2 (unknown origin) by fluorescence-based assay. The class given is ADME. The essentials: (§2)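 Recombinant CYP isoforms (five tested) screened for inhibition in fluorescence-based assays; IC50 in μM.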

The target in a further series is Cytochrome P450 2C9 (Homo sapiens, UniProt P11712). The series is described as follows: Inhibition of recombinant CYP2C9 (unknown origin) by fluorescence-based assay. The series is classed as ADME. The essentials: as §2
The target of another series is Cytochrome P450 2C19 (Homo sapiens, UniProt P33261). The series is described as follows: Inhibition of recombinant CYP2C19 (unknown origin) by fluorescence-based assay. The series is classed as ADME. The essentials: as §2
Another series addresses Cytochrome P450 2D6 (Homo sapiens, UniProt P10635). The series is described as follows: Inhibition of recombinant CYP2D6 (unknown origin) by fluorescence-based assay. The class given is ADME. The essentials:
as §2

In brackets after ≈: the same amount, converted by molar mass.

Chain of Cytochrome P450 2C19 (P33261 whole entry): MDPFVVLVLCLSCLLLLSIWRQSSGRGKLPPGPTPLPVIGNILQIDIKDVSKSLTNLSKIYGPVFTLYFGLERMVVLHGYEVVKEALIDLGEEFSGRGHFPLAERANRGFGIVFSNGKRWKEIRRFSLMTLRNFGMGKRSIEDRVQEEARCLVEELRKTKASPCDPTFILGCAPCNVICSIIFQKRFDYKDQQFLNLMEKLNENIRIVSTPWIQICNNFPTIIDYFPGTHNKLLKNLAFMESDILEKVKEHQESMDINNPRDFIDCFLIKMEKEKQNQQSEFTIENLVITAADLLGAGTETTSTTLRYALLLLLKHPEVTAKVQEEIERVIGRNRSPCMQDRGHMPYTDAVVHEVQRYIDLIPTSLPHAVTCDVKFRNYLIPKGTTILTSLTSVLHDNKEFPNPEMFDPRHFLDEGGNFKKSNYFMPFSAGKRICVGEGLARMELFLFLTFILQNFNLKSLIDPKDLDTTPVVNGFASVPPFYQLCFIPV
Chain of Cytochrome P450 2C9 (P11712 whole entry): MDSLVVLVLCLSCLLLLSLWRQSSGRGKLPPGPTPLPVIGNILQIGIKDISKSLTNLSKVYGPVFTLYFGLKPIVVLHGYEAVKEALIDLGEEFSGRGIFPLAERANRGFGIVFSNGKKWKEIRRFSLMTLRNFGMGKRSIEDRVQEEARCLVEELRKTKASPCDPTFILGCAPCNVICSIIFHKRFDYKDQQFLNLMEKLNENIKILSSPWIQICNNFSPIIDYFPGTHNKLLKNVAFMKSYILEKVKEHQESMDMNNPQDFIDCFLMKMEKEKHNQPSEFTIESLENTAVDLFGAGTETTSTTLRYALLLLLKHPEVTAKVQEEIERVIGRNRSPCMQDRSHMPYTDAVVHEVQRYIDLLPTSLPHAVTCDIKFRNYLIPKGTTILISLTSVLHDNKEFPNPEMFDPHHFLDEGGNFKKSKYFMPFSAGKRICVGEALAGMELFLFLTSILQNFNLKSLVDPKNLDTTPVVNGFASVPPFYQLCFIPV
Chain of Cytochrome P450 2D6 (P10635 whole entry): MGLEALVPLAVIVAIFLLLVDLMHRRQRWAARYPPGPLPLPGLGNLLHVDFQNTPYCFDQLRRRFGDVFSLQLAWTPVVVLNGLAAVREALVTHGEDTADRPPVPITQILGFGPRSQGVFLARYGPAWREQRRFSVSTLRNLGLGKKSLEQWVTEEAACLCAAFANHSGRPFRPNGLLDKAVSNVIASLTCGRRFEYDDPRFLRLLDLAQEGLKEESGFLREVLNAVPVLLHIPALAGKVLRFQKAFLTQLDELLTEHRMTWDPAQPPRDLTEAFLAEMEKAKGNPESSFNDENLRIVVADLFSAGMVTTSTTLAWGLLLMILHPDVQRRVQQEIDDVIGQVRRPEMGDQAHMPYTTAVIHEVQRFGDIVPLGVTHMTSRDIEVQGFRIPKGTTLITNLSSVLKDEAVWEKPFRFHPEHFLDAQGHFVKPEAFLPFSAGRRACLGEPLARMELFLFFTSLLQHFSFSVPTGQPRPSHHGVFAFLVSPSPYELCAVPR
Chain of Cytochrome P450 3A4 (P08684 whole entry): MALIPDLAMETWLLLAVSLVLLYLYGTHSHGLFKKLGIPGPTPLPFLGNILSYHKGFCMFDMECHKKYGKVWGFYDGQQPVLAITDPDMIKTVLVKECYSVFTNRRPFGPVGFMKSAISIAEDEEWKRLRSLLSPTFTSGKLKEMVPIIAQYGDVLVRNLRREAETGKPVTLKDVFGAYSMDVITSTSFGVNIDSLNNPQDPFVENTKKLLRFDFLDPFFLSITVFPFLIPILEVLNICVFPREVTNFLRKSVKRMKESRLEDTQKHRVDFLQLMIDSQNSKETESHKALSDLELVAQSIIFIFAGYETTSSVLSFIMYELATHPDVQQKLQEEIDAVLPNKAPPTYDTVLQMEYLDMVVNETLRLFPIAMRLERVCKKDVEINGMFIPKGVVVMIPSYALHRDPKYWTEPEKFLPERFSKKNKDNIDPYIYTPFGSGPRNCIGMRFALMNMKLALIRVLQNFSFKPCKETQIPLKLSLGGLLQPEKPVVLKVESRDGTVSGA

Usually IC50 stands for the concentration needed to halve the response being measured. Take `COc1nc(-c2csc(Nc3c4c(nn3C3CCC3)CCCC4)n2)ccc1-n1cnc(C)c1`: the solubility kinetic in series [1] turned out to be 30 µM (≈ 13.8 µg/mL). The IC50 on Gamma-secretase was 64 nM; on Cytochrome P450 3A4, 590 nM; on Cytochrome P450 1A2, greater than 100000 nM; at Cytochrome P450 2C9, 660 nM; at Cytochrome P450 2C19, 1600 nM; on Cytochrome P450 2D6, greater than 100000 nM. Also, the Stabilty in series [2] was determined as 9.5%; in [3], 42%; in series [4], 44%.
Regarding `COc1cc(-c2csc(Nc3c4c(nn3C)CCCC4)n2)ccc1-n1cnc(C)c1`, the IC50 on Gamma-secretase came out at 148 nM.
For orientation: share remaining means what is left of the initial amount, in per cent. As for `Cc1cn(-c2ccc(-c3csc(Nc4c5c(nn4C)CCCC5)n3)cc2)cn1`, at Gamma-secretase, the IC50 turned out to be 453 nM. Moreover, the amount remaining at 0.5 h, 1 µM in series [2] (liver microsomes) turned out to be 55%. The Stabilty in [3] was 56%; in series [4], 84%.
Regarding `COc1nc(-c2csc(Nc3c4c(nn3C(C)C)CCCC4)n2)ccc1-n1cnc(C)c1`, in [1], the solubility kinetic was 3.3 µM (≈ 1.48 µg/mL). The IC50 on Gamma-secretase turned out to be 46 nM. For the same compound, the Stabilty in series [2] came out at 10%; in series [3] it was 64%; in series [4], 45%.
With `Cc1cn(-c2ccc(-c3csc(Nc4cc(C(C)(C)C)nn4C)n3)cn2)cn1`, the IC50 at Gamma-secretase is 590 nM.
Consider `CCn1nc2c(c1Nc1nc(-c3ccc(-n4cnc(C)c4)c(OC)c3)cs1)CCCC2`, for which, in series [1], the solubility kinetic was 4.6 µM (≈ 2 µg/mL). On Gamma-secretase, the IC50 amounted to 171 nM.
In the case of `COc1nc(-c2csc(Nc3cc(C(F)(F)F)nn3CC(F)(F)F)n2)ccc1-n1cnc(C)c1`, the solubility kinetic in [1] was determined as 2 µM (≈ 1.01 µg/mL). For the same compound, the IC50 at Gamma-secretase was 199 nM.
On the same counts, the results for `CCn1nc2c(c1Nc1nc(-c3cnc(-n4cnc(C)c4)c(OC)n3)cs1)CCCC2` are less than 1.6 µM and 89 nM.
For the compound `COCCn1nc2c(c1Nc1nc(-c3ccc(-n4cnc(C)c4)c(OC)n3)cs1)CCCC2`, in series [1], the solubility kinetic stood at 20 µM (≈ 9.31 µg/mL). For the same compound, the IC50 on Gamma-secretase was found to be 144 nM. Further, the Stabilty in series [2] amounted to 1.8%; in series [3], 45%; in series [4], 29%.
With `COc1nc(-c2csc(Nc3c4c(nn3C3CCOCC3)CCCC4)n2)ccc1-n1cnc(C)c1`, in series [1], the solubility kinetic came to 4.7 µM (≈ 2.31 µg/mL). The IC50 at Gamma-secretase came out at 102 nM.
On to `CCn1nc(C(C)(C)C)cc1Nc1nc(-c2ccc(-n3cnc(C)c3)cc2)cs1`, for which the IC50 at Gamma-secretase stood at 339 nM.
Still for that read-out and setting: under `CCn1nc2c(c1Nc1nc(-c3ccc(-n4cnc(C)c4)c(O)n3)cs1)CCCC2` stands 468 nM.
For `COc1nc(-c2csc(Nc3c4c(nn3C(C)(C)C)CCC4)n2)ccc1-n1cnc(C)c1`, the solubility kinetic in series [1] turned out to be 3.9 µM (≈ 1.75 µg/mL). The IC50 on Gamma-secretase turned out to be 62 nM. The Stabilty in series [2] is given as 21%; in series [3], 55%; in series [4], 20%.
Turning to `COc1nc(-c2csc(Nc3cc(C(C)(C)C)nn3C(C)(C)C)n2)ccc1-n1cnc(C)c1`, in series [1], the solubility kinetic is less than 1.6 µM. Further, the IC50 at Gamma-secretase stood at 40 nM.
`Cc1cn(-c2ccc(-c3csc(Nc4c5c(nn4C)CCCC5)n3)cn2)cn1`: the IC50 at Gamma-secretase was greater than 1000 nM.
As for `CCn1nc2c(c1N(C)c1nc(-c3ccc(-n4cnc(C)c4)c(OC)n3)cs1)CCCC2`, the solubility kinetic in series [1] worked out at 3.4 µM (≈ 1.53 µg/mL). The IC50 on Gamma-secretase stood at 636 nM.
For the compound `CCn1nc(C(C)(C)C)cc1Nc1nc(-c2ccc(-n3cnc(C)c3)nc2)cs1`, the solubility kinetic in series [1] was less than 1.6 µM. Moreover, the IC50 on Gamma-secretase was 292 nM. The Stabilty in series [2] worked out at 43%; in series [3], 60%; in series [4] it was 87%.
On the same counts, the results for `COc1nc(-c2csc(Nc3c4c(nn3C(C)C)CCC4)n2)ccc1-n1cnc(C)c1` are 5.7 µM (≈ 2.48 µg/mL), 90 nM, 23%, 56% and 34%.
On the same counts, the results for `COc1nc(-c2csc(Nc3c4c(nn3C)CCCC4)n2)ccc1-n1cnc(C)c1` are 15 µM (≈ 6.32 µg/mL), 105 nM, 36%, 60% and 34%.
Turning to `CCn1nc(C(C)C)cc1Nc1nc(-c2ccc(-n3cnc(C)c3)c(OC)n2)cs1`, the IC50 at Gamma-secretase turned out to be 184 nM.
As for `COc1nc(-c2csc(Nc3c4c(nn3CCN3CCCCC3)CCCC4)n2)ccc1-n1cnc(C)c1`, the solubility kinetic in [1] is 46 µM (≈ 23.9 µg/mL). In addition, the IC50 on Gamma-secretase was 208 nM.
The matching figures for `COc1nc(-c2csc(Nc3c4c(nn3C3CCN(C)CC3)CCCC4)n2)ccc1-n1cnc(C)c1`: 92 µM (≈ 46.4 µg/mL) and greater than 1000 nM.
The matching figures for `COc1nc(-c2csc(Nc3c4c(nn3C3CCCCC3)CCCC4)n2)ccc1-n1cnc(C)c1`: less than 1.6 µM and 63 nM.
As for `COc1nc(-c2csc(Nc3c4c(nn3CCN3CCOCC3)CCCC4)n2)ccc1-n1cnc(C)c1`, the solubility kinetic in series [1] came to 70 µM (≈ 36.4 µg/mL). In addition, the IC50 on Gamma-secretase came out at 177 nM. The results for the Stabilty in series [2], in [3] and in series [4] were 0%, 22% and 11%, respectively.
Consider `CCn1nc(C(C)(C)C)cc1Nc1nc(-c2ccc(-n3cnc(C)c3)c(OC)c2)cs1`, for which the IC50 at Gamma-secretase came out at 96 nM.
Take `CCCn1nc2c(c1Nc1nc(-c3ccc(-n4cnc(C)c4)c(OC)n3)cs1)CCCC2`: in series [1], the solubility kinetic was less than 1.6 µM. The IC50 on Gamma-secretase was 48 nM.
On to `COc1nc(-c2csc(Nc3cc(C(C)(C)C)nn3C)n2)ccc1-n1cnc(C)c1`, for which the IC50 on Gamma-secretase turned out to be 136 nM.
Take `CCn1nccc1Nc1nc(-c2ccc(-n3cnc(C)c3)c(OC)n2)cs1`: on Gamma-secretase, the IC50 was greater than 1000 nM.
Take `CCn1nc(C(C)(C)C)cc1Nc1nc(-c2ccc(-n3cnc(C)c3)c(OC)n2)cs1`: the solubility kinetic in [1] amounted to 15 µM (≈ 6.56 µg/mL). In addition, the IC50 at Gamma-secretase was 114 nM. Besides, the Stabilty worked out at 38% in series [2], 89% in series [3] and 67% in series [4].
The matching figures for `COc1nc(-c2csc(Nc3c4c(nn3C3CCC3)CCC4)n2)ccc1-n1cnc(C)c1`: 2.7 µM (≈ 1.21 µg/mL), 21 nM, 3%, 37% and 26%.
Turning to `COc1cc(-c2csc(Nc3cc(C(C)(C)C)nn3C)n2)ccc1-n1cnc(C)c1`, the IC50 at Gamma-secretase stood at 253 nM. In addition, the Stabilty came out at 60% in [2], 76% in series [3] and 92% in series [4].
For `CCCn1nc(C(C)(C)C)cc1Nc1nc(-c2ccc(-n3cnc(C)c3)c(OC)n2)cs1`, the solubility kinetic in [1] turned out to be 2.1 µM (≈ 0.948 µg/mL). The IC50 at Gamma-secretase is 100 nM.
In the case of `Cc1cn(-c2ccc(-c3csc(Nc4cc(C(C)(C)C)nn4C)n3)cc2)cn1`, the IC50 at Gamma-secretase was 275 nM.
On to `COc1nc(-c2csc(Nc3c4c(nn3CCCN3CCOCC3)CCCC4)n2)ccc1-n1cnc(C)c1`, for which the solubility kinetic in [1] worked out at 39 µM (≈ 20.9 µg/mL). In addition, the IC50 on Gamma-secretase was found to be 126 nM. Moreover, the Stabilty stood at 1.9% in [2], 6.4% in [3] and 0.7% in series [4].
The matching figures for `COc1nc(-c2csc(Nc3c4c(nn3C3CCOC3)CCCC4)n2)ccc1-n1cnc(C)c1` (racemic): 19 µM (≈ 9.07 µg/mL), 102 nM, 2.1%, 42% and 70%.
The matching figures for `COc1nc(-c2csc(Nc3c4c(nn3CC(F)(F)F)CCCC4)n2)ccc1-n1cnc(C)c1`: 7.4 µM (≈ 3.62 µg/mL), 57 nM, 13%, 41% and 39%.
Turning to `COc1nc(-c2csc(Nc3cc(C(F)(F)F)nn3C(C)(C)C)n2)ccc1-n1cnc(C)c1`, the solubility kinetic in series [1] was less than 1.6 µM. For the same compound, the IC50 on Gamma-secretase turned out to be 126 nM.
As to `CCn1nc2c(c1Nc1nc(-c3ccc(-n4cnc(C)c4)cc3)cs1)CCCC2`, at Gamma-secretase, the IC50 turned out to be 660 nM.
On the same count and under the same terms, under `CCn1nc2c(c1Nc1nc(-c3ccc(-n4cnc(C)c4)nc3)cs1)CCCC2` stands greater than 1000 nM.
As for `COc1nc(-c2csc(Nc3c4c(nn3C3CCCC3)CCCC4)n2)ccc1-n1cnc(C)c1`, the solubility kinetic in [1] came out at 1.8 µM (≈ 0.856 µg/mL). The IC50 on Gamma-secretase stood at 83 nM.
